Screens as filed in PubChem BioAssay.
An excerpt weighted towards active compounds, which were near 3.5% of everything screened.
MrgX1 ag = agonists of human MrgX1 receptor, primary screen, HEK293 cells, Fluo-4 calcium flux. Mas-related G-protein coupled receptor member X1 (Homo sapiens), Q96LB2. Fluo-4 calcium fluorescence, agonist mode; stronger effect = higher value. B-score at 10 µM. hit rate 0.44% among 310,000;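 active = calcium response B-score plate-corrected fluorescence ratio at least 3 library SD, with starting fluorescence B-score inside 5 SD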
Target sequence (Q96LB2 whole entry, looked up): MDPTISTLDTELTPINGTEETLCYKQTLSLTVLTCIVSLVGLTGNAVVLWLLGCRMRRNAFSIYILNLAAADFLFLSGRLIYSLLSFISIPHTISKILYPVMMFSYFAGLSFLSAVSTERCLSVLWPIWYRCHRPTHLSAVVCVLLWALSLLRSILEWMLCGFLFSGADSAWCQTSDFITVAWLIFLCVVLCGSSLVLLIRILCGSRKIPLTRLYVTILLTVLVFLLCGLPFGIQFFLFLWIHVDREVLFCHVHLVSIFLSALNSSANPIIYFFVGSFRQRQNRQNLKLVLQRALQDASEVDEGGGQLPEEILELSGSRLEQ
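Material: MrgX1-expressing HEK293 cells / Dosing: compound as first of three additions / Incubation: overnight seeding, then 1 h dark dye loading / Signal: Fluo-4 NW calcium fluorescence / Evaluation: B-scored fluorescence response ratio / Benchmarks: positive and negative control wells on each plate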
RGS4 act = RGS4 potentiators or activators, primary screen, cell-based, HEK293 M3R inducible RGS4, calcium flux; hit rate 0.92% among 310,000; B-score at 10 µM; carbachol calcium flux Fluo4; stronger effect = lower value;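 active = B-score of the integrated calcium signal more than 4 SD below the library mean, with starting fluorescence not abnormally high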;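 note: negative B-score means reduced calcium response which marks RGS4 activation or potentiation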
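test system = M3R-expressing HEK293 line, RGS4 induced by doxycycline | probe or stimulus = carbachol at ECmax as muscarinic agonist stimulus | timing = dye loading 30 min 37 °C, buffer rest 30 min RT | signal = calcium dye Fluo4 fluorescence | evaluation = B score from integrated fluorescence ratio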
MrgX1 antagonist = antagonists of human MrgX1 receptor, primary screen, HEK293 cells, Fluo-4 calcium flux; Mas-related G-protein coupled receptor member X1 (Homo sapiens), Q96LB2; BAM8-22 antagonism; stronger effect = lower value; B-score at 10 µM; hit rate 1.3% among 310,000; AID 588676, 2011;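 active = calcium-response B-score plate-corrected more than 3 library SD below zero, starting fluorescence within 5 deviations, no agonist response on first addition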;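 note: peak minus trough fluorescence over baseline after final BAM8-22 challenge near maximal dose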
RGS4 block = RGS4 inhibitors, primary screen, cell-based, HEK293 M3R inducible RGS4, calcium flux; Fluo-4 calcium flux; stronger effect = higher value; triggered by carbachol at its EC20; B-score at 10 µM; hit rate 0.45% among 310,000; AID 463165, 2010;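 active = B-score, a plate-corrected calcium signal, over three deviations above library mean, with baseline fluorescence within five deviations of library mean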;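 note: RGS4 expression induced by doxycycline in cells with stable M3 receptor; B-score is computed from the integrated fluorescence ratio over baseline after carbachol; higher B-score means a larger calcium signal and so more RGS4 inhibition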
Target sequence (P49798 whole entry, looked up): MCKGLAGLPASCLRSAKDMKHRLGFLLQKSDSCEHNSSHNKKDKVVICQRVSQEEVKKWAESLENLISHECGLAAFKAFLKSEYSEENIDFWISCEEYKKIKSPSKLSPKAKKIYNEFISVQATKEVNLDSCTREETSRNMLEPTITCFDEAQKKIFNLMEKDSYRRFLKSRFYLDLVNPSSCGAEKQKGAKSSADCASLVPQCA
MrgX1 PAM = positive allosteric modulators of MrgX1, primary screen, HEK293 cells, Fluo-4 calcium flux | FDSS; stronger effect = higher value | hit rate 0.63% among 310,000 | B-score at 10 µM | Mas-related G-protein coupled receptor member X1 (Homo sapiens), Q96LB2;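 active = plate-corrected calcium response at least 3 library SD above typical, normal starting fluorescence, not activating the receptor alone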;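 note: compound read alongside a low EC10 to EC30 dose of BAM8-22 agonist; peak minus trough fluorescence over baseline measured at the second addition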
MrgX1 allo conf = MrgX1 positive allosteric modulators, duplicate retest, confirmation, HEK293 cells, Fluo-4 calcium flux | activation (ratio percentage), % at 10 µM | AID 602413, 2012 | Fluo-4 calcium fluorescence, FDSS | hit rate 13% among 1,200 | shares compounds with MrgX1 PAM;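 active = ratio at least 3 SD above the weak peptide control, stable starting fluorescence, no direct agonism earlier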;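 note: compound followed by low BAM8-22 agonist challenge near EC20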
MrgX1 ant reconf = MrgX1 receptor antagonists, duplicate retest, confirmation, HEK293 cells, Fluo-4 calcium flux; shares compounds with MrgX1 antagonist; BAM8-22 calcium flux; stronger effect = lower value; remaining BAM8-22 calcium response % of control (stronger effect = lower value), % at 10 µM; hit rate 19% among 2,300;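 active = remaining agonist calcium response no higher than 100% minus 3 SD of agonist-only control wells, with starting fluorescence near control levels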;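 note: agonist BAM8-22 given at a near maximal EC90 to ECmax level; peak minus minimum fluorescence divided by baseline after agonist addition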
HEK293 Ca flux = nonspecific calcium signal in parental HEK293, confirmation, counter-screen for MrgX1 antagonist project, parental HEK293 cells, Fluo-4 calcium flux | hit rate 2% among 4,000 | Fluo-4 calcium fluorescence, FDSS | fluorescence ratio F(max-min)/F0 at 10 µM | shares compounds with MrgX1 antagonist;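 active = duplicate-averaged calcium fluorescence ratio at least three times the standard deviation of buffer wells, a nonspecific response in parental cells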
HEK293 Ca counter = calcium response in parental HEK293 cells, primary screen, counter-screen for MrgX1 allosteric activator project, cell-based, Fluo-4 calcium flux, duplicate. hit rate 0.4% among 4,000. fluorescence ratio F(max-min)/F0 at 10 µM. shares compounds with MrgX1 antagonist. Fluo-4 fluorescence ratio; stronger effect = higher value;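 active = calcium fluorescence ratio, averaged over duplicates, at least 3 SD of the buffer-well ratio, meaning a nonspecific response in receptor-free cells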;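 note: untransfected parental HEK293 lacking MrgX1 used as counterscreen for MrgX1 allosteric activators; fluorescence change taken during the second addition on a kinetic imager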
HEK293 Ca cntr2 = calcium response in parental HEK293 cells, primary screen, counter-screen for MrgX1 agonist project, cell-based, Fluo-4 calcium flux, duplicate, agonist mode | shares compounds with MrgX1 antagonist | Fluo-4 calcium fluorescence (FDSS); stronger effect = higher value | fluorescence ratio F(max-min)/F0 at 10 µM | hit rate 8.7% among 4,000 | AID 624115, 2012;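 active = calcium fluorescence ratio at least three times the spread of buffer wells, meaning a non-specific response in parental cells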
Hits are given with their value; . = inactive; / = not tested or not shown.

SMILES | MrgX1 ag | RGS4 act | MrgX1 antagonist | RGS4 block | MrgX1 PAM | MrgX1 allo conf | HEK293 Ca flux | HEK293 Ca counter | HEK293 Ca cntr2 | others
COc1cccc(-c2nn(-c3ccccc3)cc2CO)c1 | . | . | . | . | 12 | . | . | . | .
CCCCCOc1ccc(OC(=O)c2ccncc2)cc1 | . | . | . | . | . | / | / | / | /
COc1ccc(/C=C(/NC(=O)c2ccccc2)C(=O)NC(Cc2c[nH]c3ccccc23)C(=O)O)cc1 (centres undefined) | . | . | . | . | . | / | / | / | /
O=c1c2ccccc2c2ccccc2c(=O)n1CC1CCCO1 (centres undefined) | . | . | . | . | 9.2 | . | . | . | .
COc1ccc(Nc2cccc3ccccc23)cc1 | . | . | . | . | 21.1 | . | . | . | .
Cc1nc2cc3c(cc2c(C)c1C(=O)OC(C)C)OCO3 | . | . | . | . | 7.1 | . | . | . | .
CCOC(=O)c1c(-c2cccs2)csc1N | . | . | . | . | 8.4 | . | . | . | .
CCOC(=O)c1c(C)[nH]c(C(=O)OCc2ccccc2)c1C | . | . | . | . | . | / | / | / | /
CCN(CC)S(=O)(=O)c1ccc(OC)c(NC(=O)COc2ccccc2[N+](=O)[O-])c1 | . | . | . | . | . | / | / | / | /
CCc1ccc(Oc2cc(Cl)nc(N)n2)cc1 | . | . | . | . | 12 | . | . | . | .
Cn1c(Cc2ccccc2)nnc1SCC(=O)N1CCOCC1 | . | . | . | . | . | / | / | / | /
NC1=NC[C@H](Cc2ccc(O)cc2)N1CCc1cccc2ccccc12 | . | . | -12 | . | 9.6 | . | . | . | . | MrgX1 ant reconf=.
Nc1cc(Cl)ccc1Oc1ccccc1 | . | . | . | . | 20.4 | . | . | . | .
O=c1[nH]c(Nc2ccccc2)cc2ccccc12 | . | . | . | . | 19 | 34% | . | . | .
C/C(=N\NC(=O)c1cc(O)cc(O)c1)c1ccc(NC(=O)Cc2ccccc2)cc1 | . | . | . | . | . | / | / | / | /
CCOC(=O)NC(Nc1cc(C)on1)(C(F)(F)F)C(F)(F)F | . | . | . | . | . | / | / | / | /
CCOc1ncccc1C(=O)NCc1cccc(OC)c1 | . | . | . | . | . | / | / | / | /
Cc1ccc(Sc2c([N+](=O)[O-])ncn2C)cc1 | . | . | . | . | . | / | / | / | /
COc1ccc(Nc2cc(C)c3ccccc3n2)cc1 | . | . | . | . | 15.6 | 17.9% | . | . | .
O=C(NCc1ccccn1)c1cc(Cl)ccc1OCc1ccccc1 | . | . | . | . | 6.9 | . | . | . | .
CCC(=O)N(CCc1ccccc1)Cc1cc2ccc(OC)cc2[nH]c1=O | . | . | . | . | . | / | / | / | /
C1CCCN(CCCCN2CCCCCC2)CC1 | . | . | . | . | . | / | / | / | /
CS(=O)(=O)n1nc(OC(=O)c2cccc3ccccc23)cc1N | . | . | . | . | 6.54 | 14.0% | . | . | .
Cc1cc(Cl)ccc1NC(=O)CCCN1C(=O)CCC1=O | . | . | . | . | . | / | / | / | /
Cn1c(=O)c2c(nc(N3CCCCCC3)n2CCSc2nc3ccccc3o2)n(C)c1=O | . | . | . | . | 7.12 | . | . | . | .
SMILES | MrgX1 ag | RGS4 act | MrgX1 antagonist | RGS4 block | MrgX1 PAM | MrgX1 allo conf | HEK293 Ca flux | HEK293 Ca counter | HEK293 Ca cntr2 | others
O=C(COc1cccc(F)c1)NNC(=O)c1cccc(-n2cccc2)c1 | . | . | . | . | . | / | / | / | /
CCCCCCn1c(C(C)NC(=O)c2ccco2)nc2ccccc21 (centres undefined) | . | . | . | . | 18 | . | . | . | .
CCCCCCCNC(=O)CN1C(=O)CSc2ccc(S(=O)(=O)N3CCOCC3)cc21 | . | . | . | . | . | / | / | / | /
CC1Sc2ccc(Cl)cc2-c2nc(N)ncc21 (centres undefined) | . | . | . | . | 11 | . | . | . | .
Cc1ccc(N=Cc2sc(O)c3ccccc23)cc1 | . | . | -6.89 | . | 6.99 | . | . | . | . | MrgX1 ant reconf=75.3%
C=C(C)CNC(=S)Nc1cccc(S(=O)(=O)NC2=NCCC2)c1 | . | . | . | . | 11.3 | . | . | . | .
Cc1c(NC(=O)CC(C)C)c(=O)n(-c2ccccc2)n1C | . | . | . | . | . | / | / | / | /
Cc1c(C)c2c(C)nn(-c3ccccc3)c2[nH]c1=O | . | . | . | . | . | / | / | / | /
O=C(Nc1cccc(Cl)c1Cl)c1ccncc1 | . | . | . | . | . | / | / | / | /
Cc1ccc(N=Cc2sc(O)c3ccccc23)c(C)c1 | . | . | . | . | . | / | / | / | /
Cc1ccc(-c2nnn(CC(=O)N(c3ccc(F)cc3)C(C(=O)NC3CCCC3)c3ccco3)n2)o1 (centres undefined) | . | . | . | . | . | / | / | / | /
N#CCSc1nnc(COc2ccc3ccccc3c2)o1 | . | . | . | . | 25 | . | . | . | .
O=C(NCCc1csc(-c2cccnc2)n1)c1cccc(Cl)c1 | . | . | . | . | 9.6 | . | . | . | .
O=C(NCCNC(=O)c1cc(Cl)ccc1Cl)c1ccccn1 | . | . | . | . | 9.3 | . | . | . | 77
O=C(CCc1ccccc1)N1CCN(c2ccc(F)cc2)CC1 | . | . | . | . | 8.9 | . | . | . | .
O=C(c1ccccc1Cl)N1CCC(n2cccc2)CC1 | . | . | . | . | . | / | / | / | /
CCN(CC)S(=O)(=O)c1cccc(NC2=NCC(C)S2)c1 (centres undefined) | . | . | . | . | 9.1 | . | . | . | .
Cc1ccc(N2CC3=C(C2=O)C(c2ccccc2)NC(=O)N3C)cc1 (centres undefined) | . | . | . | . | . | / | / | / | /
